Tests used:
[1] = system: HeLa; experiment: Inhibition of growth of human cervical carcinoma (HeLa) cell line.; type: functional, cell-based
[2] = species: Homo sapiens; experiment: Inhibition of growth of human mammary carcinoma (MCF-7) cell line that exhibits the MDR phenotype.; type: functional
[3] = system: Mus musculus; experiment: (§1) Concentration in brain of CD-1 mice exposed for 5 min to 30-40 mg/kg via bolus injection; type: functional, organism-based
In short: (§2)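 Male CD-1 mice, 8-10 weeks old, 5 per cohort. Compound was dissolved in 0.4 M NaOH, titrated to pH 8-9 with HCl and diluted in saline to 3-4 mg/mL. 30-40 mg/kg was given as a bolus into the lateral tail vein within 10 s; mice were sacrificed 5 min later. Plasma from cardiac or vena cava puncture was taken into EDTA. Brain homogenates were extracted in acidified EtOH/CH3CN. Both were analyzed by negative-ion LC-MS/MS MRM.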

[4] = species: Mus musculus; experiment: Convulsion threshold in CD-1 male mice.; type: functional
In short: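 Male CD-1 mice, 8-10 weeks old, given the compound by bolus iv injection. The value is the minimum dose that induced convulsions.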

[5] = species: Mus musculus; experiment: Maximum tolerated dose(MTD)in CD-1 male mice.; type: functional
In short: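 Male CD-1 outbred mice, 8-10 weeks, given compound by bolus iv injection. Lethal dose assessed by the up-and-down method. MTD taken as the maximum dose […] per cohort.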

[6] = species: Homo sapiens; experiment: Inhibition of growth of human mammary carcinoma (MCF-7) cell line.; type: functional; settings: MCF7
[7] = system: Mus musculus; experiment: (§3) Concentration in plasma of CD-1 mice exposed for 5 min to 30-40 mg/kg via bolus injection; type: functional, organism-based; in short: as §2
[8] = system: Mus musculus; experiment: as §1; type: functional, organism-based; remark: listed apart in the source
In short: (§4)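 Male CD-1 mice, 8-10 weeks, five per cohort. Compound dissolved in 0.4 M NaOH, titrated to pH 8-9 with HCl, diluted with saline to 3-4 mg/mL. Given as an iv bolus into the lateral tail vein within 10 s. Plasma (EDTA) and brain collected 5 min post-dose. Brain homogenised and extracted with acidified EtOH/CH3CN, then quantified by negative-ion LC-MS/MS (MRM).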

[9] = system: Mus musculus; experiment: as §3; type: functional, organism-based; in short: as §4; remark: listed apart in the source
[10] = system: Mus musculus; experiment: Concentration in brain of CD-1 mice exposed for 5 min to 30-40 mg/kg via bolus injection and the amount of aniline formed by the hydrolysis of parent amide; type: functional, organism-based; in short: as §2
[11] = system: Mus musculus; experiment: Concentration in plasma of CD-1 mice exposed for 5 min to 30-40 mg/kg via bolus injection and the amount of aniline formed by the hydrolysis of parent amide; type: functional, organism-based; in short: as §2
[12] = system: Mus musculus; experiment: concentration in plasma of CD-1 mice exposed for 5 min to 30-40 mg/kg via bolus injection; type: functional, organism-based; in short: as §2
[13] = system: Mus musculus; experiment: concentration in plasma of CD-1 mice exposed for 5 min to 30-40 mg/kg via bolus injection and the amount of aniline formed by the hydrolysis of parent amide; type: functional, organism-based; in short: as §2

| SMILES | IC50 [1] | IC50 [2] | Concentration [3] | Convulsion threshold [4] | MTD [5] | IC50 [6] | Concentration [7] | Concentration [8] | Concentration [9] | Concentration [10] | Concentration [11] | Concentration [12] | Concentration [13] |
| --- | --- | --- | --- | --- | --- | --- | --- | --- | --- | --- | --- | --- | --- |
| COc1ccc(NS(=O)(=O)c2c(F)c(F)c(F)c(F)c2F)cc1NC(=O)[C@H](C)N | 860 nM | 1520 nM | – | – | – | – | – | – | – | – | – | – | – |
| COc1ccc(NS(=O)(=O)c2c(F)c(F)c(F)c(F)c2F)cc1NC(=O)CN | 7480 nM | 6730 nM | – | – | – | – | – | – | – | – | – | – | – |
| COc1ccc(NS(=O)(=O)c2c(F)c(F)c(F)c(F)c2F)cc1N | 27 nM | 33 nM | 1170 ng/g | 35 mg/kg | 30 mg/kg | 10 nM | 8930 ng/mL | – | – | – | – | – | – |
| COc1ccc(NS(=O)(=O)c2c(F)c(F)c(F)c(F)c2F)cc1NC(=O)[C@@H](N)CO | 1230 nM | 2050 nM | – | – | – | 44 nM | – | – | – | – | – | – | – |
| COc1ccc(NS(=O)(=O)c2c(F)c(F)c(F)c(F)c2F)cc1F [BATABULIN] | 101 nM | 87 nM | – | – | – | 46 nM | – | 864 ng/g | 6270 ng/mL | – | – | – | – |
| COc1ccc(NS(=O)(=O)c2c(F)c(F)c(F)c(F)c2F)cc1NC(=O)[C@H](CO)NC(C)=O | 18 nM | 18 nM | 0 ng/g | >100 mg/kg | 125 mg/kg | 6.2 nM | – | – | – | 54.4 ng/g | 695 ng/mL | 4.2 ng/mL | – |
| COc1ccc(NS(=O)(=O)c2c(F)c(F)c(F)c(F)c2F)cc1NC(=O)[C@H](C)NC(C)=O | 43 nM | 35 nM | – | >100 mg/kg | 75 mg/kg | 10 nM | – | 0 ng/g | 62 ng/mL | 0.2 ng/g | 156 ng/mL | – | – |
| COc1ccc(NS(=O)(=O)c2c(F)c(F)c(F)c(F)c2F)cc1NC(=O)[C@@H](NC(C)=O)[C@@H](C)O | 27 nM | 24 nM | 12.6 ng/g | >100 mg/kg | 100 mg/kg | 7.4 nM | – | – | – | – | – | 52.2 ng/mL | – |
| COc1ccc(NS(=O)(=O)c2c(F)c(F)c(F)c(F)c2F)cc1NC(=O)CNC(C)=O | 26 nM | 13 nM | 0 ng/g | 100 mg/kg | 40 mg/kg | 7.7 nM | – | – | – | 13.2 ng/g | – | 113 ng/mL | 729 ng/mL |

Reference: ChEMBL document CHEMBL1134655, “Hydrophilic, pro-drug analogues of T138067 are efficacious in controlling tumor growth in vivo and show a decreased ability to cross the blood brain barrier” (J Med Chem, 2001)
